From ChEMBL document CHEMBL3112570, “Design, synthesis, and evaluation of pyrrolo[2,1-f][1,2,4]triazine derivatives as novel hedgehog signaling pathway inhibitors” (Bioorg Med Chem, 2014) come the findings set out here.

Series [1] in a line: Inhibition of hedgehog signaling pathway in mouse NIH/3T3 cells after 48 hrs by Gli-luciferase reporter gene assay. It counts as cell-based. The note with it: NIH3T3, 48 h. The procedure, abridged:
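NIH3T3 cells stably carrying a Gli-luciferase reporter, kept in DMEM + 10% FBS with puromycin. Seeded at 2 × 10⁴ cells/well and cultured overnight at 37 °C, 5% CO₂. Compounds added as an 8-point series (0.05–300 nM) in medium with 0.5% FBS plus Sonic Hedgehog agonist 0.7 µg/mL, n = 4 wells per concentration, 48 h. […] Lysates read by dual-luciferase.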
On the technique in general: Reporter assays use an easily measured gene product as a stand-in for the process of interest.

Series [2] can be described thus: Mean residence time (0 to t) in Sprague-Dawley rat at 1 mg/kg, iv by LC/MS/MS analysis. Format: ADME, organism-based. Also on record: dose 1 mg/kg, route intravenous. The note with it: in vivo. The procedure, abridged: (§1)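 Sprague-Dawley rats dosed iv at 1 mg/kg (n = 3). Blood samples were centrifuged at 4000 rpm for 5 min at 4 °C to give plasma. PK parameters were derived from plasma concentration-time data by noncompartmental analysis.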

A short description of series [3]: Clearance in Sprague-Dawley rat at 1 mg/kg, iv by LC/MS/MS analysis. It counts as ADME, organism-based. Also on record: dose 1 mg/kg, route intravenous. Conditions: in vivo. The procedure, abridged: as §1
The nature of series [4]: Cmax in Sprague-Dawley rat at 1 mg/kg, iv by LC/MS/MS analysis. It counts as ADME, organism-based. Also on record: dose 1 mg/kg, route intravenous. The note with it: in vivo. The procedure, abridged:
as §1

A short description of series [5]: Elimination half life in Sprague-Dawley rat at 1 mg/kg, iv by LC/MS/MS analysis. Format: ADME, organism-based. Also on record: dose 1 mg/kg, route intravenous. The note with it: in vivo, read-out: beta t1/2 (converted). The procedure, abridged:
as §1

Series [6] in a line: AUC in Sprague-Dawley rat at 1 mg/kg, iv by LC/MS/MS analysis. Details: dose 1 mg/kg, route intravenous. It counts as ADME, organism-based. The note with it: plasma. The method in brief:
as §1

The nature of series [7]: Apparent volume of distribution in Sprague-Dawley rat at 1 mg/kg, iv by LC/MS/MS analysis. Also on record: dose 1 mg/kg, route intravenous. It counts as ADME, organism-based. Conditions: in vivo, read-out: Vz. The method in brief:
as §1

Structures are written as SMILES. pIC50: −log10 of the molar value.

A word on the pIC50: it is the IC50 on a negative log10 scale, so that one unit is a factor of ten. High values mean a small IC50, low ones a large IC50. The compound `Cc1ccc(CN2CCCCC2)cc1NC(=O)c1ccc(Nc2nc(-c3ccc(OC(F)(F)F)cc3)c3cccn3n2)cc1` gave a pIC50 in series [1] of 9.21.
As usually defined, the MRT last is a mean duration of stay, worked out from the concentration-time curve. A word on the clearance: it is the volume of plasma or blood freed of the substance per unit of time. Low readings indicate inefficient removal, high ones efficient removal. One may read the Cmax as the peak of the concentration-time curve. As a reminder, the AUC is concentration integrated over time. As for `CS(=O)(=O)c1ccc(C(=O)Nc2ccc(Cl)c(-c3ccccn3)c2)c(Cl)c1` [VISMODEGIB], the pIC50 in series [1] was 8.14. Further, in series [2], the MRT last turned out to be 2.23 h. Further, in series [3], the clearance was 6.77 mL/min/kg. In addition, the Cmax in series [4] is 1250 ng/mL. For the same compound, the half-life in series [5] was 1.64 h. The AUC in series [6] worked out at 2460 ng·h/mL.
In the case of `Cc1ccc(CN2CCOCC2)cc1NC(=O)c1ccc(Nc2nc(-c3ccc(OC(F)(F)F)cc3)c3cccn3n2)cc1`, the pIC50 in series [1] was 9.08. Also, the MRT last in series [2] is 4.83 h. This compound also showed a clearance in series [3] of 6.9 mL/min/kg. The compound also showed a Cmax in series [4] of 2720 ng/mL. In addition, in series [5], the half-life was 8.86 h. For the same compound, in series [7], the Vd was found to be 5.23 L/kg. In series [6], this compound had an AUC of 2230 ng·h/mL.
Regarding `Cc1cccc(C)c1NC(=O)c1ccc(Nc2nc(-c3ccc(OC(F)(F)F)cc3)c3cccn3n2)cc1`, in series [1], the pIC50 was 8.80. Besides, the MRT last in series [2] is 4.68 h. The compound further gave a clearance in series [3] of 9.66 mL/min/kg. In series [4], this compound registered a Cmax of 2440 ng/mL. In series [5], the half-life was 15.2 h. In addition, the Vd in series [7] was 12.6 L/kg. Also, the AUC in series [6] was 1430 ng·h/mL.
`CCCc1cc(-c2ccc(OC(F)(F)F)cc2)nc(Nc2ccc(C(=O)Nc3c(C)cccc3C)cc2)n1` gave a pIC50 in series [1] of 9.10.
Same read-out and setting: under `Cc1ccc(CN2CCOCC2)cc1NC(=O)c1ccc(Nc2nc(-c3ccccn3)c3cccn3n2)cn1` stands 8.96.
`Cc1ccc(CN2CCCC2)cc1NC(=O)c1ccc(Nc2nc(-c3cnn(C)c3)c3cccn3n2)cc1` showed a pIC50 in series [1] of 7.91.
`Cc1ccc(CN2CCOCC2)cc1NC(=O)c1ccc(Nc2nc(-c3ccc(OC(F)(F)F)cc3)c3cccn3n2)cn1`: in series [1], the negative logarithm of the IC50 (pIC50) is 8.96. In addition, the MRT last in series [2] turned out to be 3.49 h. This compound also showed a clearance in series [3] of 8.38 mL/min/kg. In series [4], this compound gave a Cmax of 4190 ng/mL. Further, in series [5], the half-life is 8.34 h. The Vd in series [7] was found to be 5.97 L/kg. In addition, in series [6], the AUC was determined as 1940 ng·h/mL.
For the compound `Cc1ccc(CN2CCOCC2)cc1NC(=O)c1ccc(Nc2nc(-c3ccccn3)c3cccn3n2)c(F)c1`, the pIC50 in series [1] is 9.14.
On the same count and under the same terms, under `Cc1ccc(CN2CCOCC2)cc1NC(=O)c1ccc(Nc2nc(-c3cccnc3)c3cccn3n2)cc1` stands 8.80.
For `Cc1ccc(CN2CCOCC2)cc1NC(=O)c1ccc(Nc2nc(-c3cnn(C)c3)c3cccn3n2)cc1`, the pIC50 in series [1] was 8.92. In series [2], the MRT last was determined as 1.31 h. The compound also had a clearance in series [3] of 21.1 mL/min/kg. In series [4], this compound showed a Cmax of 1070 ng/mL. The half-life in series [5] was 1.23 h. Moreover, the Vd in series [7] was 2.19 L/kg. The compound also displayed an AUC in series [6] of 791 ng·h/mL.
The compound `Cc1cc(-c2ccc(OC(F)(F)F)cc2)nc(Nc2ccc(C(=O)Nc3c(C)cccc3C)cc2)n1` had a pIC50 in series [1] of 8.85.
In series [1], `Cc1cccc(C)c1NC(=O)c1ccc(Nc2nc(C)c(C)c(-c3ccc(OC(F)(F)F)cc3)n2)cc1` had a pIC50 of 8.80.
In turn, `Cc1ccc(CN2CCOCC2)cc1NC(=O)c1ccc(Nc2nc(-c3ccccc3)c3cccn3n2)cc1` gave a pIC50 in series [1] of 8.82.
The same measure, in the same setting: under `CCc1cnc(Nc2ccc(C(=O)Nc3c(C)cccc3C)cc2)nc1-c1ccc(OC(F)(F)F)cc1` stands 8.28.
On the same count and under the same terms, to `Cc1ccc(CN2CCN(C)CC2)cc1NC(=O)c1ccc(Nc2nc(-c3ccc(OC(F)(F)F)cc3)c3cccn3n2)cc1` belongs 8.77.
Take `Cc1ccc(CN2CCOCC2)cc1NC(=O)c1ccc(Nc2nc(-c3ccccn3)c3cccn3n2)cc1`: the pIC50 in series [1] was 9.01. The compound also had an MRT last in series [2] of 1.64 h. For the same compound, in series [3], the clearance is 22 mL/min/kg. Besides, the Cmax in series [4] is 637 ng/mL. The half-life in series [5] was 1.51 h. For the same compound, in series [7], the Vd came to 2.85 L/kg. For the same compound, the AUC in series [6] came to 764 ng·h/mL.
Compound `Cc1ccc(CN2CCCC2)cc1NC(=O)c1ccc(Nc2nc(-c3ccc(OC(F)(F)F)cc3)c3cccn3n2)cc1` showed a pIC50 in series [1] of 8.77.
Take `Cc1ccc(CN2CCN(C)CC2)cc1NC(=O)c1ccc(Nc2nc(-c3cnn(C)c3)c3cccn3n2)cc1`: the pIC50 in series [1] was 8.12.
In series [1], `O=C(Nc1cccc(CN2CCOCC2)c1)c1ccc(Nc2nc(-c3ccc(OC(F)(F)F)cc3)c3cccn3n2)cn1` showed a pIC50 of 8.06.
On the same count and under the same terms, under `Cc1ccc(CN2CCCCC2)cc1NC(=O)c1ccc(Nc2nc(-c3cnn(C)c3)c3cccn3n2)cc1` stands 7.95.
